Assay results: ChEMBL document CHEMBL3611968, “Reengineered tricyclic anti-cancer agents” (Bioorg Med Chem, 2015)
Active and inactive are the calls of the source. No cut-off for these calls is given here.

Experiments:
[1] = tested on: NCI-H1650; assay: Cytotoxicity against human NCI-H1650 cells assessed as growth inhibition after 48 hrs by MTT assay; assay type: functional; settings: NCI-H1650, 48 h
Summary of the method: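 H1650 cells were exposed to drug for 48 h at five concentrations bracketing 1–40 μM in 10 μM steps, with MTT read-out. GI50 is given only where the data form a sigmoidal dose response.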

[2] = target: Sodium channel protein type 5 subunit alpha (Homo sapiens, UniProt Q14524); assay: Inhibition of Nav1.5 channel (unknown origin) expressed in HEK293 cells at […] by patch clamp assay; assay type: cell-based
Sequence of Sodium channel protein type 5 subunit alpha (Q14524 whole entry): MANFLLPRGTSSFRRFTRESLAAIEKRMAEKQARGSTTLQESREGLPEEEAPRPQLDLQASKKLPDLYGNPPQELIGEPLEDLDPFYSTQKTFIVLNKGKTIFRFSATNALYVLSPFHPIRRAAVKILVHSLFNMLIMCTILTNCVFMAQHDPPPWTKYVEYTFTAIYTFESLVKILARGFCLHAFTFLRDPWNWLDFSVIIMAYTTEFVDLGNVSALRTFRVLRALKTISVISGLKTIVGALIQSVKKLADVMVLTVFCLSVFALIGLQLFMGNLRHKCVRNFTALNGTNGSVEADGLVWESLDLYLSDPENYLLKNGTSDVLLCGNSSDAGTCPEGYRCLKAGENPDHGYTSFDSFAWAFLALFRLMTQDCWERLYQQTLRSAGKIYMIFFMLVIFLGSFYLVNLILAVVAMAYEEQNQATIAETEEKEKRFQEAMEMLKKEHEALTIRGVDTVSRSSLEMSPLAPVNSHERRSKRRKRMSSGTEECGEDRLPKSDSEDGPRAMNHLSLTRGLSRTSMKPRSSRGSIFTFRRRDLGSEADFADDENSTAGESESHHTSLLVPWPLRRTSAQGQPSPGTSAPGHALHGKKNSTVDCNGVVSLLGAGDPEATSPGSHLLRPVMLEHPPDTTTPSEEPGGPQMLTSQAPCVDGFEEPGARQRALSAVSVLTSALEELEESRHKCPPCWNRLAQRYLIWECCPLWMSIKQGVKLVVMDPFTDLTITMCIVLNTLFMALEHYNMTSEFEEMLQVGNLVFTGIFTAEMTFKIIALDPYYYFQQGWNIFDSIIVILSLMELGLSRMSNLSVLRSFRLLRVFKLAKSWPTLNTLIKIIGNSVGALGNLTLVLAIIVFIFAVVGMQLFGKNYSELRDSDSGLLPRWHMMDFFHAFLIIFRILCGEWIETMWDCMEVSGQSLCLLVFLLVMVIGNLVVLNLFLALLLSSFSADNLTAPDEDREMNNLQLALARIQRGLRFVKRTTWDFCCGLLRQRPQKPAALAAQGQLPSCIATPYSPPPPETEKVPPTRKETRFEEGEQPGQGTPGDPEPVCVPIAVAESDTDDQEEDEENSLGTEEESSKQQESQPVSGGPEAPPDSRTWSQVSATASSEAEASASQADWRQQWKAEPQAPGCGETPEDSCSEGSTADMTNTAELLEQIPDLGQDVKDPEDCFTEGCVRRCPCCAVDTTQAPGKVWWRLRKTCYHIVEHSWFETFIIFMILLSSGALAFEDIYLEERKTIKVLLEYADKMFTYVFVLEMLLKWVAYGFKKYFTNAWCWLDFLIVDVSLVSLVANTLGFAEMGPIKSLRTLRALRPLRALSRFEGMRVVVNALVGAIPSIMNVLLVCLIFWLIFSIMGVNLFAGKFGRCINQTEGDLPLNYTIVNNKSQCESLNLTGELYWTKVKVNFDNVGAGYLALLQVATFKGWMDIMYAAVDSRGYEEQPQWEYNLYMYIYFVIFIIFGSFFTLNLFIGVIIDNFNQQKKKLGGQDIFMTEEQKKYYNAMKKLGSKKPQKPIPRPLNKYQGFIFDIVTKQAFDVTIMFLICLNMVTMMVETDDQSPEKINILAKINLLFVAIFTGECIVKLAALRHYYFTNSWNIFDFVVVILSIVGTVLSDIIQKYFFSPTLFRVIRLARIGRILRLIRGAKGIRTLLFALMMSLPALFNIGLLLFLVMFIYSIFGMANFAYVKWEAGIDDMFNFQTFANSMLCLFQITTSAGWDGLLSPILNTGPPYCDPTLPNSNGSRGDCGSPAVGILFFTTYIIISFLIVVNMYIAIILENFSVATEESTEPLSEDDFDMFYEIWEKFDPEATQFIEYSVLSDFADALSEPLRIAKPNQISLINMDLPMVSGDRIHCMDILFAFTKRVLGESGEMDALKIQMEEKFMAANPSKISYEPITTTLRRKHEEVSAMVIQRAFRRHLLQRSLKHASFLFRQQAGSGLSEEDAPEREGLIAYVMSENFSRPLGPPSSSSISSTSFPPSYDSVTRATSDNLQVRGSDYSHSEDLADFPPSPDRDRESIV

[3] = Cmax in mouse at 100 mg/kg, ip administered through DMA/solutol/water; assay type: ADME, organism-based; set-up: dose 100 mg/kg, route intraperitoneal; settings: in vivo
[4] = organism: Homo sapiens; assay: Displacement of [3H]-diltiazem from L-type Ca2+ channel diltiazem site (unknown origin) at […]
[5] = AUCinfinity in mouse at 100 mg/kg, ip administered through DMSO; assay type: ADME, organism-based; set-up: dose 100 mg/kg, time infinity, route intraperitoneal; settings: in vivo
[6] = target: Sodium-dependent dopamine transporter (Homo sapiens) (UniProt Q01959); assay: Displacement of [3H]-BTCP from dopamine transporter (unknown origin) at 1 to 10 mM
Sequence of Sodium-dependent dopamine transporter (Homo sapiens) (Q01959 whole entry): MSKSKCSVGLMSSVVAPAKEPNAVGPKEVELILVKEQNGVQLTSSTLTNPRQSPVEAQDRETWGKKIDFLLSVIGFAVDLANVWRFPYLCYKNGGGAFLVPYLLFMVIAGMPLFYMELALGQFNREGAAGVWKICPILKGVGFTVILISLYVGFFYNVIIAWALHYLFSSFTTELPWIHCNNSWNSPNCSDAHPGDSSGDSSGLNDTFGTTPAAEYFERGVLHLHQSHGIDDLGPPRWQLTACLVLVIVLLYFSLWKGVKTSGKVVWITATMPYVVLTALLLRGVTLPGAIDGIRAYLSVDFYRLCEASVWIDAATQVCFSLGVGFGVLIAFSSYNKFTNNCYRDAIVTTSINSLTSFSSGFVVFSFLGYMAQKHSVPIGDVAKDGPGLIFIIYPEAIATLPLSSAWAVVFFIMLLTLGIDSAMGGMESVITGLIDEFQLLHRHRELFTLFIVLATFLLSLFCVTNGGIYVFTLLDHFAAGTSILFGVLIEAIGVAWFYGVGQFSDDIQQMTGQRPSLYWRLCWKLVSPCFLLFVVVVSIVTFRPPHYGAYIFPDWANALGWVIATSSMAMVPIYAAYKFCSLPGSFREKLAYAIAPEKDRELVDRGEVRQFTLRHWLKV
Summary of the method: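 Dopamine transporter antagonist radioligand binding used [3H]BTCP, tested at 0.1, 1.0 and 10 mM, as percent inhibition. Each value is the average of two independent determinations.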

[7] = Cmax in mouse at 25 mg/kg, ip; assay type: ADME, organism-based; set-up: dose 25 mg/kg, route intraperitoneal; settings: in vivo
[8] = AUClast in mouse at 25 mg/kg, ip; assay type: ADME, organism-based; settings: in vivo
[9] = AUCinfinity in mouse at 100 mg/kg, ip administered through DMA/solutol/water; assay type: ADME, organism-based; set-up: dose 100 mg/kg, route intraperitoneal, time infinity; settings: in vivo
[10] = Oral bioavailability in mouse at 25 mg/kg; assay type: ADME, organism-based; settings: in vivo
[11] = Cmax in mouse at 100 mg/kg, ip administered through DMSO; assay type: ADME, organism-based; set-up: dose 100 mg/kg, route intraperitoneal; settings: in vivo
[12] = Tmax in mouse at 25 mg/kg, po; assay type: ADME, organism-based; settings: in vivo
[13] = AUCinfinity in mouse at 25 mg/kg, po; assay type: ADME, organism-based; set-up: dose 25 mg/kg, route oral, time infinity; settings: in vivo
[14] = target: Sodium-dependent serotonin transporter (Homo sapiens) (UniProt P31645); assay: Displacement of [3H]-imipramine from serotonin transporter (unknown origin) at 0.1 to 10 mM relative to control
Sequence of Sodium-dependent serotonin transporter (Homo sapiens) (P31645 whole entry, looked up): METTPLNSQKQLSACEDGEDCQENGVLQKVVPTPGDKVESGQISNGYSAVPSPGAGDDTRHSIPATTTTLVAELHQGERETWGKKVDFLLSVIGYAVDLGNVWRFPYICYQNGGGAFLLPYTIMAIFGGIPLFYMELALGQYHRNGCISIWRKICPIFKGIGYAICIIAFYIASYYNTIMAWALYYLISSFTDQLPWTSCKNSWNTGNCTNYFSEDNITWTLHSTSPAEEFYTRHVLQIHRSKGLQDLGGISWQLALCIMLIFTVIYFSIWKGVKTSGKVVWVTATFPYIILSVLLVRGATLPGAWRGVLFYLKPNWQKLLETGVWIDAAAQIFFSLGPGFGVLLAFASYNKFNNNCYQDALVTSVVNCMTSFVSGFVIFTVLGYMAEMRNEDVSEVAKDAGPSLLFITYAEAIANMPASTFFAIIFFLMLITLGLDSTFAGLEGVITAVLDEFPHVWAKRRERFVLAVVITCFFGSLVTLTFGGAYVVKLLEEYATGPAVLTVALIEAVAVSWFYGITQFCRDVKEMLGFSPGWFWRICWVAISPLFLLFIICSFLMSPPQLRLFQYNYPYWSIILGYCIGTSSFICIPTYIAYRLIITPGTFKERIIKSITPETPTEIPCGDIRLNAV
Summary of the method: (§1)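 Competitive antagonist radioligand binding at monoamine transporters. Serotonin transporter is labelled with [³H]imipramine and norepinephrine transporter with [³H]nisoxetine. The compound was tested at three concentrations, and binding is expressed as percent inhibition of specific radioligand binding. Each value is the mean of two independent determinations.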

[15] = Half life in mouse at 1 mg/kg, iv; assay type: ADME, organism-based; settings: in vivo
[16] = target: RAC-alpha serine/threonine-protein kinase (Homo sapiens) (UniProt P31749); assay: Inhibition of AKT phosphorylation in human NCI-H1650 cells at 20 to 40 uM after 12 hrs by Western blot analysis; assay type: cell-based
Sequence of RAC-alpha serine/threonine-protein kinase (Homo sapiens) (P31749 whole entry): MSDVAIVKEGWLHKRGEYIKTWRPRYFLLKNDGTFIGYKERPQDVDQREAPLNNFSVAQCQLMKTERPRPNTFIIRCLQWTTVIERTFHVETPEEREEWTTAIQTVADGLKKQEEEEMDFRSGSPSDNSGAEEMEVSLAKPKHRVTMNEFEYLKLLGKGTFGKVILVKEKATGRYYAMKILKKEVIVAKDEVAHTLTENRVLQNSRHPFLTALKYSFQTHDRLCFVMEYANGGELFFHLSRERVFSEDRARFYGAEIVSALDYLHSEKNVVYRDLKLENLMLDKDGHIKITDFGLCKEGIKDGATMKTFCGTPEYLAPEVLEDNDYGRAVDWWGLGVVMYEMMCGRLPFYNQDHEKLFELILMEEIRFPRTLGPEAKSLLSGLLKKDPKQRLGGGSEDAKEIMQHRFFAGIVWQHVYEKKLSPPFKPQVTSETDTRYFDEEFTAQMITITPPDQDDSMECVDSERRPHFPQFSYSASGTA

[17] = tested on: NCI-H1650; assay: Induction of apoptosis in human NCI-H1650 cells by Annexin V staining; assay type: functional, cell-based
[18] = Tmax in mouse at 25 mg/kg, ip; assay type: ADME, organism-based; settings: in vivo
[19] = AUClast in mouse at 1 mg/kg, iv; assay type: ADME, organism-based; settings: in vivo
[20] = Tmax in mouse at 100 mg/kg, ip administered through DMA/solutol/water; assay type: ADME, organism-based; settings: in vivo
[21] = AUClast in mouse at 100 mg/kg, ip administered through DMSO; assay type: ADME, organism-based; settings: in vivo
[22] = target: Histamine H2 receptor (Homo sapiens) (UniProt P25021); assay: Displacement of [125I]-APT from histamine H2 receptor (unknown origin) at […]
[23] = target: Sodium-dependent noradrenaline transporter (Homo sapiens) (UniProt P23975); assay: Displacement of [3H]-nisoxetine from norepinephrine transporter (unknown origin) at 1 to 10 mM; summary of the method: as §1
Sequence of Sodium-dependent noradrenaline transporter (Homo sapiens) (P23975 whole entry): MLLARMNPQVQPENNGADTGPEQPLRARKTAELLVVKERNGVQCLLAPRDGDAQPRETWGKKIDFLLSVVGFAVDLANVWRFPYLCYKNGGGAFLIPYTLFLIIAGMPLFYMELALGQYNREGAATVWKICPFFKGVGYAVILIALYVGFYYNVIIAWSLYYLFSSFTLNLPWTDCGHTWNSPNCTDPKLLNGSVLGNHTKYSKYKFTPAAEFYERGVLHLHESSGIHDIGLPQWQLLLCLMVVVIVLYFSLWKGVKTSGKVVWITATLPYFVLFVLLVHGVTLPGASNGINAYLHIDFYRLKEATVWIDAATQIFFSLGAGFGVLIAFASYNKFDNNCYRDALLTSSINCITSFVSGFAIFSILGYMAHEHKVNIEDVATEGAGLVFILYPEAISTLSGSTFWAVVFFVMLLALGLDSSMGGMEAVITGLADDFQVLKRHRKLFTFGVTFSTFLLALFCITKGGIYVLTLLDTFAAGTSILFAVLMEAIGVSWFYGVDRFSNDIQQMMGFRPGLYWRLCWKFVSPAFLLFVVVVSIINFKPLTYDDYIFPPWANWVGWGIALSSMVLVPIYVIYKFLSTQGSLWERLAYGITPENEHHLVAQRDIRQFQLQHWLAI

[24] = tested on: NCI-H1650; assay: Inhibition of ERK phosphorylation in human NCI-H1650 cells at 20 to 40 uM after 12 hrs by Western blot analysis; assay type: cell-based
[25] = target: T1, Muscarinic acetylcholine receptor M2 (Homo sapiens) (UniProt P08172); assay: Displacement of [3H]-AF-DX384 from muscarinic acetylcholine M2 receptor (unknown origin) at […]
T1 sequence (whole entry): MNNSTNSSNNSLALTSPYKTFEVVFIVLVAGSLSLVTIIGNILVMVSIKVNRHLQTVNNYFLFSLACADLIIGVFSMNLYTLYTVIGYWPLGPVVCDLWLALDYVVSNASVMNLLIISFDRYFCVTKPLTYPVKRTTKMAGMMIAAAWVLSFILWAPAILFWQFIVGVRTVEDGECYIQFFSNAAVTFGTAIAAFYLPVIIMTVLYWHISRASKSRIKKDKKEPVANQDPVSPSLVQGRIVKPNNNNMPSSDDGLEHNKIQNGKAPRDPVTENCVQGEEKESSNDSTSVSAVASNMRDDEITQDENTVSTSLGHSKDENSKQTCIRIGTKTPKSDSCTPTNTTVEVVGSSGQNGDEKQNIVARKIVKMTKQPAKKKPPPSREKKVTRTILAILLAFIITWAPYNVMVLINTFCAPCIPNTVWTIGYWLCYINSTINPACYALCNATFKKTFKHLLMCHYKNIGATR

[26] = Cmax in mouse at 25 mg/kg, po; assay type: ADME, organism-based; set-up: dose 25 mg/kg, route oral; settings: in vivo
[27] = AUClast in mouse at 100 mg/kg, ip administered through DMA/solutol/water; assay type: ADME, organism-based; settings: in vivo
[28] = organism: Homo sapiens; assay: Displacement of [3H]-glibencamide from K (ATP) channel (unknown origin) at […]
[29] = Bioavailability in mouse at 100 mg/kg, ip administered through DMSO; assay type: ADME, organism-based; settings: in vivo
[30] = tested on: NCI-H1650; assay: Induction of apoptosis in human NCI-H1650 cells by Annexin V staining in presence of pan caspase inhibition Z-VAD; assay type: functional, cell-based
[31] = tested on: NCI-H1650; assay: Antitumor activity against human NCI-H1650 cells xenografted in BALB/c nu/nu mouse assessed as change in tumor volume at 100 mg/kg, ip administered every other day for 3 weeks (reference value: 3.46 +/- 0.95); assay type: functional
Summary of the method: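 H1650 tumours were grown in mice. The 100 mg/kg treated group (n = 9) was compared with vehicle controls (n = 7) on mean fold change in tumour volume, using Student's t test.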

[32] = Oral bioavailability in mouse at 100 mg/kg; assay type: ADME, organism-based; settings: in vivo
[33] = Tmax in mouse at 100 mg/kg, po; assay type: ADME, organism-based; settings: in vivo
[34] = tested on: NCI-H1650; assay: Cell cycle arrest in human NCI-H1650 cells assessed as accumulation at sub-G1 phase at 1 to 40 uM by propidium iodide staining-based flow cytometric analysis; assay type: functional
[35] = Bioavailability in mouse at 100 mg/kg, ip administered through DMA/solutol/water; assay type: ADME, organism-based; settings: in vivo
[36] = AUClast in mouse at 25 mg/kg, po; assay type: ADME, organism-based; settings: in vivo
[37] = Volume of distribution at steady state in mouse at 1 mg/kg, iv; assay type: ADME, organism-based; settings: in vivo, read-out: Vdss
[38] = Cmax in mouse at 100 mg/kg, po; assay type: ADME, organism-based; set-up: dose 100 mg/kg, route oral; settings: in vivo
[39] = AUCinfinity in mouse at 25 mg/kg, ip; assay type: ADME, organism-based; set-up: dose 25 mg/kg, time infinity, route intraperitoneal; settings: in vivo
[40] = Tmax in mouse at 100 mg/kg, ip administered through DMSO; assay type: ADME, organism-based; settings: in vivo
[41] = organism: Homo sapiens; assay: Displacement of [125-I]-apamin from SKCa channel (unknown origin) at 0.1 to 10 mM
[42] = tested on: Voltage-gated potassium channel; assay: Displacement of [125-I]-dendrotoxin from Kv channel (unknown origin) at 0.1 to 10 mM; assay type: protein assay; settings: human
[43] = AUCinfinity in mouse at 100 mg/kg, po; assay type: ADME, organism-based; set-up: dose 100 mg/kg, route oral, time infinity; settings: in vivo
[44] = Bioavailability in mouse at 25 mg/kg, ip; assay type: ADME, organism-based; settings: in vivo
[45] = AUClast in mouse at 100 mg/kg, po; assay type: ADME, organism-based; settings: in vivo
[46] = target: Histamine H1 receptor (Homo sapiens) (UniProt P35367); assay: Displacement of [3H]-pyrilamine from histamine H1 receptor (unknown origin) at […]
Sequence of Histamine H1 receptor (Homo sapiens) (P35367 whole entry): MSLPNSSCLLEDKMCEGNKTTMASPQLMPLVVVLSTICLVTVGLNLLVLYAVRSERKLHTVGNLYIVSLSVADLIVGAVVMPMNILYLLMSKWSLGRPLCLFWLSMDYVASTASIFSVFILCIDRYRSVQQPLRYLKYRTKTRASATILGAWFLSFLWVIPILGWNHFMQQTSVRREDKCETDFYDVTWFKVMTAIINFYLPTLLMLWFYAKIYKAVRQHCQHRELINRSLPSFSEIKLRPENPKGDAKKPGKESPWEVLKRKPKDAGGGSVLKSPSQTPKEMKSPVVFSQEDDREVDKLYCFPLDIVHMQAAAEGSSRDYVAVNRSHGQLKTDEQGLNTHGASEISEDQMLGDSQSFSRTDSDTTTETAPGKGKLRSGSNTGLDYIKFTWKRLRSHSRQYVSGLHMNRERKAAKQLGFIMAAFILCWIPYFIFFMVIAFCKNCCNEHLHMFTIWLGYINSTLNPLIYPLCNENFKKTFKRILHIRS

[47] = organism: Homo sapiens; assay: Displacement of [3H]-nitrendipine from L-type Ca2+ channel dihydropyridine site (unknown origin) at […]
[48] = target: Voltage-gated inwardly rectifying potassium channel KCNH2 (Homo sapiens, UniProt Q12809); assay: Displacement of [3H]-astemizole from human ERG at […]
[49] = Clearance in mouse at 1 mg/kg, iv; assay type: ADME, organism-based; settings: in vivo
[50] = organism: Homo sapiens; assay: Displacement of [3H]-D888 from L-type Ca2+ channel verapamil site (unknown origin) at […]
[51] = AUCinfinity in mouse at 1 mg/kg, iv; assay type: ADME, organism-based; set-up: dose 1 mg/kg, time infinity, route intravenous; settings: in vivo

## O=S(=O)(NCCCN1c2ccccc2CCc2ccc(Cl)cc21)c1ccc(OC(F)(F)F)cc1
[1]
  GI50: 12.6 µM
[2]
  inhibition (INH): Not Active
[3]
  Cmax: 2350 ng/mL
[4]
  inhibition: inactive
[5]
  AUC(0-inf): 40700 ng·h/mL
[6]
  inhibition: Active
[7]
  Cmax: 754 ng/mL
[8]
  AUC(0-t): 3570 ng·h/mL
[9]
  AUC(0-inf): 14100 ng·h/mL
[10]
  bioavailability: 15%
[11]
  Cmax: 3100 ng/mL
[12]
  Tmax: 1 h
[13]
  AUC(0-inf): 1430 ng·h/mL
[14]
  inhibition: < 5%
[15]
  half-life: 0.61 h
[16]
  inhibition: Active
[17]
  Activity: Active
[18]
  Tmax: 1 h
[19]
  AUC(0-t): 375 ng·h/mL
[20]
  Tmax: 2 h
[21]
  AUC(0-t): 38800 ng·h/mL
[22]
  inhibition: inactive
[23]
  inhibition: Active
[24]
  inhibition: Active
[25]
  inhibition: inactive
[26]
  Cmax: 476 ng/mL
[27]
  AUC(0-t): 12800 ng·h/mL
[28]
  inhibition: inactive
[29]
  bioavailability: 100%
[30]
  Activity: inactive
[31]
  fold change (FC): 1.49
[32]
  bioavailability: 18%
[33]
  Tmax: 2 h
[34]
  Activity: Active
[35]
  bioavailability: 34%
[36]
  AUC(0-t): 1380 ng·h/mL
[37]
  Vd: 1.31 L/kg
[38]
  Cmax: 1940 ng/mL
[39]
  AUC(0-inf): 3680 ng·h/mL
[40]
  Tmax: 4 h
[41]
  inhibition: inactive
[42]
  inhibition (INH): Not Active
[43]
  AUC(0-inf): 7210 ng·h/mL
[44]
  bioavailability: 38%
[45]
  AUC(0-t): 6790 ng·h/mL
[46]
  inhibition: inactive
[47]
  inhibition: inactive
[48]
  inhibition (INH): Not Active
[49]
  clearance: 42 mL/min/kg
[50]
  inhibition: inactive
[51]
  AUC(0-inf): 399 ng·h/mL
